Source: ChEMBL document CHEMBL5154764, “Development of small molecules that work cooperatively with ciprofloxacin to clear salmonella biofilms in a chronic gallbladder carriage model” (Eur J Med Chem, 2022)
pEC50, pIC50: −log10 of the molar value. Calls of active or inactive are those of the source. No cut-off for these calls is given here.

Legend:
Salmonella typhimurium [1] = test: Antibiofilm activity against Salmonella typhimurium ATCC 14028 assessed as inhibition of biofilm formation incubated for 24 hrs by crystal violet staining based spectrophotometry; format: functional, organism-based, Salmonella enterica subsp. enterica serovar Typhimurium; settings: Salmonella enterica, ATCC 14028, 24 h
How it was run: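 LB overnight cultures (37 °C) set to OD600 0.8, diluted 1:100 into TSB diluted 1:20 in water. Compound at 0.2–100 μM or DMSO added at inoculation. Grown 24 h at 30 °C with nutation, washed, heat-fixed (60 °C, 1 h), stained with crystal violet, dye solubilized in acetic acid, read at 570 nm. IC50 from variable-slope fit of % biofilm vs log concentration. Mean ± SD of three biological replicates.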

Salmonella typhimurium [2] = test: Antibiofilm activity against Salmonella typhimurium ATCC 14028 assessed as biofilm dispersal effect incubated for 24 hrs by crystal violet staining based spectrophotometry; format: functional, organism-based, Salmonella enterica subsp. enterica serovar Typhimurium; settings: Salmonella enterica, ATCC 14028, 24 h
How it was run: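 Biofilms grown 24 h at 30 °C with nutation in TSB diluted 1:20, from 1:100-diluted LB overnight cultures set to OD600 0.8. Crystal violet staining, acetic acid solubilization, 570 nm read-out. EC50 from variable-slope fit of % biofilm remaining vs log concentration. Mean ± SD of three biological replicates.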

Salmonella typhimurium [3] = test: (§1) Antibacterial activity against Salmonella typhimurium ATCC 14028 infected in 129X1/SvJ NRAMP +/+ mouse gallstone model assessed as log reduction in bacterial burden in gallblader at 5 mg/kg/day, ip administered for 5 to 15 consecutive days of post infection and measured on day 15 in presence of 1 mg/kg/day ciprofloxacin; format: functional, Salmonella enterica subsp. enterica serovar Typhimurium; settings: time 10 day
How it was run: (§2)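 129X1/SvJ NRAMP+/+ mice given a lithogenic diet (chow plus 1% cholesterol, 0.5% cholic acid) for 8 weeks. Infected i.p. with ~10^3 CFU in 200 μL PBS. Treated daily i.p. on days 5–15 post-infection; vehicle 5% DMSO in PBS. Day 15: gallbladder, liver and spleen homogenized in 1 mL PBS, serially diluted and plated on LB agar (37 °C, 16 h) for CFU counts. One-way ANOVA with Tukey correction.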

Salmonella typhimurium [4] = test: as §1, with “at 10” for “at 5”, “administered from” for “administered for”, “days” for “days of post infection”; format: functional, Salmonella enterica subsp. enterica serovar Typhimurium; settings: time 10 day
Salmonella typhimurium [5] = test: Antibacterial activity against Salmonella typhimurium ATCC 14028 infected in 129X1/SvJ NRAMP +/+ mouse gallstone model assessed as log reduction in bacterial burden in gallblader at 4 mg/kg/day, ip administered from 5 to 15 consecutive days and measured on day 15; format: functional, Salmonella enterica subsp. enterica serovar Typhimurium; settings: time 10 day; how it was run: as §2
Salmonella typhimurium [6] = test: Antibacterial activity against Salmonella typhimurium ATCC 14028 infected in 129X1/SvJ NRAMP +/+ mouse gallstone model assessed as reduction in bacterial burden in liver at 2 mg/kg/day, ip administered from 5 to 15 consecutive days and measured on day 15; format: functional, organism-based; settings: Salmonella enterica subsp. enterica serovar Typhimurium, time 10.0 day; how it was run: as §2
Salmonella typhimurium [7] = test: Antibacterial activity against Salmonella typhimurium ATCC 14028 infected in 129X1/SvJ NRAMP +/+ mouse gallstone model assessed as reduction in bacterial burden in spleen at 2 mg/kg/day, ip administered from 5 to 15 consecutive days and measured on day 15; format: functional, organism-based; settings: Salmonella enterica subsp. enterica serovar Typhimurium, time 10.0 day; how it was run: as §2
Salmonella typhimurium [8] = test: Antibacterial activity against Salmonella typhimurium ATCC 14028 assessed as bacterial growth inhibition at >= 50 uM; format: functional, organism-based; settings: Salmonella enterica subsp. enterica serovar Typhimurium
Salmonella typhimurium [9] = test: Antibacterial activity against Salmonella typhimurium ATCC 14028 assessed as bacterial growth inhibition at >=100 uM; format: functional, organism-based; settings: Salmonella enterica subsp. enterica serovar Typhimurium
Salmonella typhimurium [10] = test: as §1, with “as” for “as log”, “of 4” for “of 1”; format: functional, organism-based; settings: Salmonella enterica subsp. enterica serovar Typhimurium, time 10.0 day; how it was run: as §2
Salmonella typhimurium [11] = test: as §1, with “as” for “as log”, “in liver” for “in gallblader”, “of 4” for “of 1”; format: functional, organism-based; settings: Salmonella enterica subsp. enterica serovar Typhimurium, time 10.0 day; how it was run: as §2
Salmonella typhimurium [12] = test: as §1, with “as” for “as log”, “in spleen” for “in gallblader”, “of 4” for “of 1”; format: functional, organism-based; settings: Salmonella enterica subsp. enterica serovar Typhimurium, time 10.0 day; how it was run: as §2
Salmonella typhimurium [13] = test: Antibacterial activity against Salmonella typhimurium ATCC 14028 assessed as bacterial growth inhibition at >=12.5 uM; format: functional, organism-based; settings: Salmonella enterica subsp. enterica serovar Typhimurium

Row | Structure (SMILES) | pIC50 (Salmonella typhimurium [1]) | pEC50 (Salmonella typhimurium [2]) | also measured
1 | CN(Cc1ccsc1)CC1CCN(Cc2ccccc2)CC1 | 4.57 | < 1.92 | 
2 | CN(Cc1ccsc1)CC1CCN(Cc2ccc(Br)cc2)CC1 | 5.07 | 3.90 | 
3 | CN(Cc1ccsc1)CC1CCNCC1 | 3.86 | 3.35 | 
4 | CN(Cc1ccsc1)CC1CCN(Cc2cccc(F)c2)CC1 | 5.06 | 2.98 | 
5 | CN(Cc1ccsc1)CC1CCN(Cc2ccc(F)cc2)CC1 | 4.89 | 3.35 | 
6 | CN(Cc1ccsc1)CC1CCN(CCc2cccc(Cl)c2Cl)CC1 |  |  | log(activity) (Salmonella typhimurium [3]): 1.5
7 | CN(Cc1ccsc1)CC1CCN(Cc2cccc(Br)c2)CC1 | 5.19 | 3.85 | 
8 | O=C(O)c1cn(C2CC2)c2cc(N3CCNCC3)c(F)cc2c1=O [CIPROFLOXACIN] |  |  | log(activity) (Salmonella typhimurium [5]): 3; Activity (Salmonella typhimurium [6]): Active; Activity (Salmonella typhimurium [7]): Active
9 | CN(Cc1ccsc1)CC1CCN(Cc2cc(F)cc(F)c2)CC1 | 4.85 | < 1.92 | 
10 | CN(Cc1ccsc1)CC1CCN(CCc2ccccc2)CC1 | 4.67 | < 1.92 | 
11 | CN(Cc1ccsc1)CC1CCN(Cc2ccc(F)c(F)c2)CC1 | 5.14 | 2.42 | 
12 | CN(Cc1ccsc1)CC1CCN(CCc2ccc(Br)c(Br)c2)CC1 |  |  | log(activity) (Salmonella typhimurium [3]): 4.5; Activity (Salmonella typhimurium [10]): Active; Activity (Salmonella typhimurium [11]): Active; Activity (Salmonella typhimurium [12]): Active; growth inhibition (GI) (Salmonella typhimurium [13]): Active
13 | CN(Cc1ccsc1)CC1CCN(CCc2cccc(F)c2)CC1 | 5.16 | 3.41 | 
14 | CN(Cc1ccsc1)CC1CCN(CCc2ccc(F)cc2)CC1 | 4.77 | 3.63 | 
15 | CN(Cc1ccsc1)CC1CCN(Cc2c(F)cccc2F)CC1 | < 3.70 | < 1.92 | growth inhibition (GI) (Salmonella typhimurium [9]): Active
16 | CN(Cc1ccsc1)CC1CCN(CCc2cc(F)cc(F)c2)CC1 | < 3.70 | < 1.92 | growth inhibition (GI) (Salmonella typhimurium [8]): Active
17 | CN(Cc1ccsc1)CC1CCN(CCc2c(F)cccc2F)CC1 | 5.20 | 3.86 | 

Row | Structure (SMILES) | pIC50 (Salmonella typhimurium [1]) | pEC50 (Salmonella typhimurium [2]) | also measured
18 | COc1ccccc1CCN1CCC(CN(C)Cc2ccsc2)CC1 | 4.77 | 1.93 | 
19 | CN(Cc1ccsc1)CC1CCN(CCc2ccccc2Br)CC1 | 5.14 | 3.51 | 
20 | CN(Cc1ccsc1)CC1CCN(CCCc2ccccc2)CC1 | 4.11 | < 1.92 | 
21 | CN(Cc1ccsc1)CC1CCN(Cc2cc(Cl)ccc2Cl)CC1 | 4.80 | 3.71 | 
22 | CN(Cc1ccsc1)CC1CCN(Cc2cccc(I)c2)CC1 | 5.00 | 4.04 | 
23 | CN(Cc1ccsc1)CC1CCN(CCc2ccc(-c3ccccc3)cc2)CC1 |  |  | log(activity) (Salmonella typhimurium [3]): 3.5; growth inhibition (GI) (Salmonella typhimurium [13]): Active
24 | CN(Cc1ccsc1)CC1CCN(Cc2ccccc2F)CC1 | 5.06 | 3.90 | 
25 | CN(Cc1ccsc1)CC1CCN(Cc2ccc(Br)c(Br)c2)CC1 | 4.92 | 4.49 | 
26 | CNCC1CCN(CCc2ccccc2F)CC1 |  |  | growth inhibition (GI) (Salmonella typhimurium [9]): Active
27 | CN(Cc1ccsc1)CC1CCN(CCc2ccccc2Cl)CC1 | 5.22 | 3.63 | 
28 | Cc1ccccc1CN1CCC(CN(C)Cc2ccsc2)CC1 | 5.20 | 3.61 | 
29 | CN(Cc1ccsc1)CC1CCN(Cc2ccc(Cl)cc2)CC1 | 5.23 | 3.03 | 
30 | CN(Cc1ccsc1)CC1CCN(Cc2cccc(F)c2F)CC1 | 3.84 | 3.06 | growth inhibition (GI) (Salmonella typhimurium [9]): Active
31 | CN(Cc1ccsc1)CC1CCN(CCCc2ccccc2F)CC1 | 4.94 | 3.66 | 
32 | CN(Cc1ccsc1)CC1CCN(Cc2ccccc2C(F)(F)F)CC1 | 4.68 | 3.85 | growth inhibition (GI) (Salmonella typhimurium [9]): Active
33 | CN(Cc1ccsc1)CC1CCN(CCc2ccccc2C(F)(F)F)CC1 | 4.90 | 4.22 | 

The remaining compounds from weak to strong by pIC50 (Salmonella typhimurium [1]), led by results:

Row | pIC50 (Salmonella typhimurium [1]) | pEC50 (Salmonella typhimurium [2]) | Structure (SMILES) | also measured
34 | 5.24 | 3.08 | CN(Cc1ccsc1)CC1CCN(CCc2ccccc2F)CC1 | log(activity) (Salmonella typhimurium [3]): 2; log(activity) (Salmonella typhimurium [4]): 3
35 | 5.24 | 4.11 | CN(Cc1ccsc1)CC1CCN(Cc2ccc(I)cc2)CC1 | 
36 | 5.27 | 4.23 | CN(Cc1ccsc1)CC1CCN(CCCc2ccccc2Cl)CC1 | 
37 | 5.27 | 4.10 | CN(Cc1ccsc1)CC1CCN(Cc2ccccc2I)CC1 | 
38 | 5.28 | 3.52 | CN(Cc1ccsc1)CC1CCN(Cc2cccc(Cl)c2)CC1 | 
39 | 5.31 | 4.10 | CN(Cc1ccsc1)CC1CCN(Cc2ccccc2Br)CC1 | 
40 | 5.37 | 4.22 | CN(Cc1ccsc1)CC1CCN(CCc2ccccc2I)CC1 | growth inhibition (GI) (Salmonella typhimurium [8]): Active
41 | 5.40 | 4.36 | CN(Cc1ccsc1)CC1CCN(CCc2cccc(I)c2)CC1 | 
42 | 5.41 | 4.26 | CN(Cc1ccsc1)CC1CCN(Cc2ccc(Cl)c(Cl)c2)CC1 | 
43 | 5.44 | 4.08 | CN(Cc1ccsc1)CC1CCN(CCc2cccc(Br)c2)CC1 | growth inhibition (GI) (Salmonella typhimurium [9]): Active
44 | 5.47 | 4.38 | CN(Cc1ccsc1)CC1CCN(CCc2cc(Br)cc(Br)c2)CC1 | growth inhibition (GI) (Salmonella typhimurium [9]): Active
45 | 5.52 | 4.24 | CN(Cc1ccsc1)CC1CCN(CCc2ccc(Br)cc2)CC1 | 
46 | 5.52 | 4.06 | CN(Cc1ccsc1)CC1CCN(CCc2ccc(F)c(F)c2)CC1 | 
47 | 5.52 | 4.16 | CN(Cc1ccsc1)CC1CCN(CCc2ccc(Cl)cc2)CC1 | 
48 | 5.57 | 2.74 | CN(Cc1ccsc1)CC1CCN(Cc2ccccc2Cl)CC1 | 
49 | 5.57 | 4.15 | CN(Cc1ccsc1)CC1CCN(Cc2cccc(Cl)c2Cl)CC1 | 
50 | 5.59 | 4.05 | CN(Cc1ccsc1)CC1CCN(CCc2ccc(I)cc2)CC1 | growth inhibition (GI) (Salmonella typhimurium [8]): Active
51 | 5.60 | 4.55 | CN(Cc1ccsc1)CC1CCN(CCc2cccc3ccccc23)CC1 | growth inhibition (GI) (Salmonella typhimurium [8]): Active
52 | 5.60 | 4.66 | CN(Cc1ccsc1)CC1CCN(CCc2ccc(Cl)cc2Cl)CC1 | 
53 | 5.64 | 3.91 | CC(C)c1ccc(CCN2CCC(CN(C)Cc3ccsc3)CC2)cc1 | growth inhibition (GI) (Salmonella typhimurium [13]): Active
54 | 5.70 | 3.87 | CN(Cc1ccsc1)CC1CCN(CCc2cccc(Cl)c2)CC1 | growth inhibition (GI) (Salmonella typhimurium [9]): Active
55 | 5.74 | 4.51 | CN(Cc1ccsc1)CC1CCN(CCc2cccc(-c3ccccc3)c2)CC1 | growth inhibition (GI) (Salmonella typhimurium [13]): Active
56 | 5.80 | 4.35 | CN(Cc1ccsc1)CC1CCN(CCc2cc(Cl)cc(Cl)c2)CC1 | growth inhibition (GI) (Salmonella typhimurium [8]): Active
57 | 5.85 | 4.35 | CN(Cc1ccsc1)CC1CCN(CCc2ccc(Cl)c(Cl)c2)CC1 | growth inhibition (GI) (Salmonella typhimurium [8]): Active
